Reference: ChEMBL document CHEMBL1926518, “Synthesis of macrolones with central piperazine ring in the linker and its influence on antibacterial activity” (2011)
≈ marks a conversion by molar mass, not a printed value.

Experiments:
Assay type in all cases: functional
[1] = system: Staphylococcus aureus; experiment: Antibacterial activity against erythromycin-sensitive Staphylococcus aureus ATCC 13709 by broth microdilution technique
How it was run: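 MIC by broth microdilution per CLSI guidelines with doubling dilutions of compounds. Before testing, staphylococci were grown on Mueller–Hinton agar. Values reported in µg/mL.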

[2] = system: Streptococcus pneumoniae; experiment: Antibacterial activity against erythromycin-sensitive Streptococcus pneumoniae SP030 by broth microdilution technique
How it was run: (§1)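 Streptococcal MICs by CLSI broth microdilution with doubling dilutions, but with 5% horse serum in the medium in place of lysed blood. Before testing, strains were grown on Columbia agar with 5% sheep blood. Values reported in µg/mL.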

[3] = system: Streptococcus pyogenes; experiment: Antibacterial activity against erythromycin-sensitive Streptococcus pyogenes 3565 by broth microdilution technique; how it was run: as §1
[4] = system: Staphylococcus aureus; experiment: Antibacterial activity against inducible macrolide, licosamide and streptogramin-resistant Staphylococcus aureus 90256/97 by broth microdilution technique
How it was run: (§2)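 MICs were determined by CLSI broth microdilution, with double dilutions of compound. Staphylococci were grown on Mueller–Hinton agar before testing. Results are given in µg/mL.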

[5] = system: Streptococcus pneumoniae; experiment: Antibacterial activity against inducible macrolide-resistant, constitutive licosamide and streptogramin-resistant Streptococcus pneumoniae 134 GR-Micro by broth microdilution technique
How it was run: (§3)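 MICs were determined by CLSI broth microdilution, with double dilutions of compound. In the streptococcal medium, 5% horse serum replaced lysed blood. Streptococci were grown on Columbia agar with 5% sheep blood before testing. Results are given in µg/mL.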

[6] = system: Streptococcus pyogenes; experiment: Antibacterial activity against inducible macrolide, licosamide and streptogramin-resistant Streptococcus pyogenes Finland 11 by broth microdilution technique; how it was run: as §3
[7] = system: Staphylococcus aureus; experiment: Antibacterial activity against constitutive macrolide, licosamide and streptogramin-resistant Staphylococcus aureus PK2 by broth microdilution technique; how it was run: as §2
[8] = system: Streptococcus pneumoniae; experiment: Antibacterial activity against constitutive macrolide, licosamide and streptogramin-resistant Streptococcus pneumoniae 58 Spain by broth microdilution technique; how it was run: as §3
[9] = system: Streptococcus pyogenes; experiment: Antibacterial activity against constitutive macrolide, licosamide and streptogramin-resistant Streptococcus pyogenes 166 GR-Micro by broth microdilution technique; how it was run: as §3
[10] = system: Staphylococcus aureus; experiment: Antibacterial activity against efflux-mediated macrolide-resistant Staphylococcus aureus PK1 by broth microdilution technique; how it was run: as §2
[11] = system: Streptococcus pneumoniae; experiment: Antibacterial activity against efflux-mediated macrolide-resistant Streptococcus pneumoniae Ci137 by broth microdilution technique; how it was run: as §3
[12] = system: Streptococcus pyogenes; experiment: Antibacterial activity against efflux-mediated macrolide-resistant Streptococcus pyogenes 3 Finland by broth microdilution technique; how it was run: as §3
[13] = system: Haemophilus influenzae; experiment: Antibacterial activity against Haemophilus influenzae ATCC 49247 by broth microdilution technique
How it was run: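 MIC by broth microdilution per CLSI guidelines with doubling dilutions of compounds. Before testing, organisms were grown on Mueller-Hinton chocolate agar. Values reported in µg/mL.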

[14] = system: Moraxella catarrhalis; experiment: Antibacterial activity against Moraxella catarrhalis ATCC 23246 by broth microdilution technique
How it was run: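 MIC by broth microdilution per CLSI guidelines with doubling dilutions of compounds. Before testing, organisms were grown on Columbia agar with 5% sheep blood. Values reported in µg/mL.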

Compound: CCOC(=O)c1cn(C2CC2)c2ccc(C#CCN3CCN(C(=O)OC(C)(C)C)CC3)cc2c1=O
- MIC [1]: > 64 µg/mL
- MIC [2]: > 64 µg/mL
- MIC [3]: > 64 µg/mL
- MIC [4]: > 64 µg/mL
- MIC [5]: > 64 µg/mL
- MIC [6]: > 64 µg/mL
- MIC [7]: > 64 µg/mL
- MIC [8]: > 64 µg/mL
- MIC [9]: > 64 µg/mL
- MIC [10]: > 64 µg/mL
- MIC [11]: > 64 µg/mL
- MIC [12]: > 64 µg/mL
- MIC [13]: > 64 µg/mL
- MIC [14]: > 64 µg/mL

Compound: CCOC(=O)c1cn(CC)c2ccc(CCCN3CCN(CCC(=O)O[C@H]4[C@H](C)O[C@@H](O[C@H]5[C@H](C)[C@@H](O[C@@H]6O[C@H](C)C[C@H](N(C)C)[C@H]6O)[C@](C)(O)C[C@@H](C)CN(C)[C@H](C)[C@@H](O)[C@](C)(O)[C@@H](CC)OC(=O)[C@@H]5C)C[C@@]4(C)OC)CC3)cc2c1=O
- MIC [1]: 1 µg/mL (≈ 0.851 µM)
- MIC [2]: ≤ 0.125 µg/mL
- MIC [3]: ≤ 0.125 µg/mL
- MIC [4]: > 64 µg/mL
- MIC [5]: ≤ 0.125 µg/mL
- MIC [6]: ≤ 0.125 µg/mL
- MIC [7]: > 64 µg/mL
- MIC [8]: ≤ 0.125 µg/mL
- MIC [9]: 32 µg/mL (≈ 27.2 µM)
- MIC [10]: 64 µg/mL (≈ 54.5 µM)
- MIC [11]: ≤ 0.125 µg/mL
- MIC [12]: 0.5 µg/mL (≈ 0.426 µM)
- MIC [13]: 2 µg/mL (≈ 1.7 µM)
- MIC [14]: 0.25 µg/mL (≈ 0.213 µM)

Compound: CCOC(=O)c1cn(CC)c2ccc(/C=C/CN3CCNCC3)cc2c1=O
- MIC [1]: > 64 µg/mL
- MIC [2]: 64 µg/mL (≈ 173 µM)
- MIC [3]: > 64 µg/mL
- MIC [4]: > 64 µg/mL
- MIC [5]: > 64 µg/mL
- MIC [6]: > 64 µg/mL
- MIC [7]: > 64 µg/mL
- MIC [8]: > 64 µg/mL
- MIC [9]: > 64 µg/mL
- MIC [10]: > 64 µg/mL
- MIC [11]: > 64 µg/mL
- MIC [12]: > 64 µg/mL
- MIC [13]: > 64 µg/mL
- MIC [14]: > 64 µg/mL

Compound: CC[C@H]1OC(=O)[C@H](C)[C@@H](O[C@H]2C[C@@](C)(OC)[C@@H](OC(=O)CCN3CCN(CCCc4ccc5c(c4)c(=O)c(C(=O)O)cn5CC)CC3)[C@H](C)O2)[C@H](C)[C@@H](O[C@@H]2O[C@H](C)C[C@H](N(C)C)[C@H]2O)[C@](C)(O)C[C@@H](C)CN(C)[C@H](C)[C@@H](OC)[C@]1(C)O
- MIC [1]: ≤ 0.125 µg/mL
- MIC [2]: ≤ 0.125 µg/mL
- MIC [3]: ≤ 0.125 µg/mL
- MIC [4]: 4 µg/mL (≈ 3.45 µM)
- MIC [5]: 16 µg/mL (≈ 13.8 µM)
- MIC [6]: ≤ 0.125 µg/mL
- MIC [7]: > 64 µg/mL
- MIC [8]: ≤ 0.125 µg/mL
- MIC [9]: 32 µg/mL (≈ 27.6 µM)
- MIC [10]: 0.25 µg/mL (≈ 0.215 µM)
- MIC [11]: ≤ 0.125 µg/mL
- MIC [12]: ≤ 0.125 µg/mL
- MIC [13]: 1 µg/mL (≈ 0.862 µM)
- MIC [14]: 0.5 µg/mL (≈ 0.431 µM)

Compound: CCOC(=O)c1cn(CC)c2ccc(/C=C/CN3CCN(C(=O)OC(C)(C)C)CC3)cc2c1=O
- MIC [1]: > 64 µg/mL
- MIC [2]: 64 µg/mL (≈ 136 µM)
- MIC [3]: > 64 µg/mL
- MIC [4]: > 64 µg/mL
- MIC [5]: > 64 µg/mL
- MIC [6]: > 64 µg/mL
- MIC [7]: > 64 µg/mL
- MIC [8]: > 64 µg/mL
- MIC [9]: > 64 µg/mL
- MIC [10]: > 64 µg/mL
- MIC [11]: > 64 µg/mL
- MIC [12]: > 64 µg/mL
- MIC [13]: > 64 µg/mL
- MIC [14]: > 64 µg/mL

Compound: CCOC(=O)c1cn(CC)c2ccc(CCCN3CCN(CCC(=O)O[C@H]4[C@H](C)O[C@@H](O[C@H]5[C@H](C)[C@@H](O[C@@H]6O[C@H](C)C[C@H](N(C)C)[C@H]6O)[C@](C)(O)C[C@@H](C)CN(C)[C@H](C)[C@@H](OC)[C@](C)(O)[C@@H](CC)OC(=O)[C@@H]5C)C[C@@]4(C)OC)CC3)cc2c1=O
- MIC [1]: 4 µg/mL (≈ 3.37 µM)
- MIC [2]: ≤ 0.125 µg/mL
- MIC [3]: ≤ 0.125 µg/mL
- MIC [4]: > 64 µg/mL
- MIC [5]: 32 µg/mL (≈ 26.9 µM)
- MIC [6]: 2 µg/mL (≈ 1.68 µM)
- MIC [7]: > 64 µg/mL
- MIC [8]: 8 µg/mL (≈ 6.73 µM)
- MIC [9]: > 64 µg/mL
- MIC [10]: > 64 µg/mL
- MIC [11]: 2 µg/mL (≈ 1.68 µM)
- MIC [12]: 2 µg/mL (≈ 1.68 µM)
- MIC [13]: 32 µg/mL (≈ 26.9 µM)
- MIC [14]: 0.25 µg/mL (≈ 0.21 µM)

Compound: CC[C@H]1OC(=O)[C@H](C)[C@@H](O[C@H]2C[C@@](C)(OC)[C@@H](OC(=O)CCN3CCN(CC#Cc4ccc5c(c4)c(=O)c(C(=O)O)cn5CC)CC3)[C@H](C)O2)[C@H](C)[C@@H](O[C@@H]2O[C@H](C)C[C@H](N(C)C)[C@H]2O)[C@](C)(O)C[C@@H](C)CN(C)[C@H](C)[C@@H](OC)[C@]1(C)O
- MIC [1]: 0.25 µg/mL (≈ 0.216 µM)
- MIC [2]: ≤ 0.125 µg/mL
- MIC [3]: ≤ 0.125 µg/mL
- MIC [4]: 8 µg/mL (≈ 6.92 µM)
- MIC [5]: 8 µg/mL (≈ 6.92 µM)
- MIC [6]: ≤ 0.125 µg/mL
- MIC [7]: > 64 µg/mL
- MIC [8]: 4 µg/mL (≈ 3.46 µM)
- MIC [9]: 16 µg/mL (≈ 13.8 µM)
- MIC [10]: 0.5 µg/mL (≈ 0.432 µM)
- MIC [11]: ≤ 0.125 µg/mL
- MIC [12]: ≤ 0.125 µg/mL
- MIC [13]: 1 µg/mL (≈ 0.865 µM)
- MIC [14]: 0.5 µg/mL (≈ 0.432 µM)

Compound: CCOC(=O)c1cn(CC)c2ccc(C#CCN3CCN(CCC(=O)O[C@H]4[C@H](C)O[C@@H](O[C@H]5[C@H](C)[C@@H](O[C@@H]6O[C@H](C)C[C@H](N(C)C)[C@H]6O)[C@](C)(OC)C[C@@H](C)C(=O)[C@H](C)[C@@H](O)[C@](C)(O)[C@@H](CC)OC(=O)[C@@H]5C)C[C@@]4(C)OC)CC3)cc2c1=O
- MIC [1]: 0.25 µg/mL (≈ 0.214 µM)
- MIC [2]: ≤ 0.125 µg/mL
- MIC [3]: ≤ 0.125 µg/mL
- MIC [4]: > 64 µg/mL
- MIC [5]: 1 µg/mL (≈ 0.855 µM)
- MIC [6]: ≤ 0.125 µg/mL
- MIC [7]: > 64 µg/mL
- MIC [8]: ≤ 0.125 µg/mL
- MIC [9]: 8 µg/mL (≈ 6.84 µM)
- MIC [10]: 32 µg/mL (≈ 27.4 µM)
- MIC [11]: ≤ 0.125 µg/mL
- MIC [13]: 4 µg/mL (≈ 3.42 µM)
- MIC [14]: 1 µg/mL (≈ 0.855 µM)
